Compounds with a hit are over-represented: about 1.4% of the library has one in this group of screens.
PG9 Ab binder = PG9 antibody binding by small molecule; inhibition, % at 6.7 µM; 0.43% of 360,000 active; TR-FRET gp120-PG9 antibody binding; in the data active means inhibition above about 8.5%
NR2E3 ag-1 = activates human NR2E3 receptor; Q9Y5X4; CHO-S Gal4-NCOR/VP16-NR2E3 two-hybrid, luciferase; inhibition of corepressor binding, % at 3.98 µM; 0.35% of 360,000 active; AID 602229;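 active means inhibition above the mean of all tested compounds plus 3 SD, cut at about 70% in these data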;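 further: 0% = DMSO with NR2E3 transfected cells and 100% = cells lacking NR2E3 construct; higher means lower luciferase signal from less NR2E3 corepressor binding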
Rev-erbA mod = modulates human Rev-erb alpha binding to DNA; P20393; Rev-erbα–FITC-DNA binding, fluorescence polarization, 90 min; activity, % at 10 µM; 0.79% of 370,000 active;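 active means activity above about 14%, limit read from the data; passing the limit was not always enough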;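 further: 0% = DMSO wells with 35 nM protein and 100% = DMSO wells with 750 nM protein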
Target sequence (P20393 whole entry, looked up): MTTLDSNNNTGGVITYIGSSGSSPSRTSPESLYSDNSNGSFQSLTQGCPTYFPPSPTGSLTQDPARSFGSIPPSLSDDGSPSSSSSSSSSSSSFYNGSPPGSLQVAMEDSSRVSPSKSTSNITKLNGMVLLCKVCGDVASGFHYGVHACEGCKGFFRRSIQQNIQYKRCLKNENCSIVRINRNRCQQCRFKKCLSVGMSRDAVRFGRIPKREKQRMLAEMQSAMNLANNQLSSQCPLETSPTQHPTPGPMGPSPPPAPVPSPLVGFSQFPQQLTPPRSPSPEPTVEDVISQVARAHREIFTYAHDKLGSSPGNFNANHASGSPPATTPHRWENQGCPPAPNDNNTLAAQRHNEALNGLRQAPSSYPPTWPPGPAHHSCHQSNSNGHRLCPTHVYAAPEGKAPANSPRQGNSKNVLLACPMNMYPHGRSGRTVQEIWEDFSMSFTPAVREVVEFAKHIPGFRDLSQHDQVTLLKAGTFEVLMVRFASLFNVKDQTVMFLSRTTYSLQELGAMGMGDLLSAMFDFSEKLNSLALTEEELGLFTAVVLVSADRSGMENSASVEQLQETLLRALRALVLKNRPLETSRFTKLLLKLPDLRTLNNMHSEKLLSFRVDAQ
NR2E3 ag-2 = activates human photoreceptor nuclear receptor NR2E3; 0.12% of 320,000 active; inhibition of corepressor binding, % at 4.78 µM; GST-NR2E3/biotin-RetCOR TR-FRET, 1536-well; Q9Y5X4;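 active means percent inhibition above the cutoff of mean plus 3 SD of all tested compounds, set per screening campaign, cut at about 20% in these data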;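 further: 0% = DMSO wells and 100% = biotin wells as full block of FRET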
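Material – GST-tagged NR2E3 plus biotinylated RetCOR corepressor · Quantity – NR2E3 fusion 1.35 nM · Times – 5 h incubation at 4 °C · Medium – pH 7.5 Tris-based buffer · Technique – TR-FRET, Eu(K)-anti-GST donor, streptavidin-D2 acceptor, ex 340, em 617/671 nm · Benchmarks – high control biotin, low control 0.6% DMSO · Format – 1536-well plates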
* marks the source's active call; other numbers are inactive results; nt = no result given.

SMILES	PG9 Ab binder	NR2E3 ag-1	Rev-erbA mod	NR2E3 ag-2
COCCn1c(C)cc(C2=NNC(=NC3CC3)SC2)c1C	1	92*	-2	-4
CCc1ccc(-c2nc(CSCC(=O)N3CCN(c4ccccn4)CC3)c(C)o2)cc1	-2	84*	7	4
CC(C)c1ccc(CC(=O)N2CCC2(C)C(=O)Nc2ccc3c(c2)OCO3)cc1 (stereo unspecified)	-1	8	-2	nt
CCOc1ccc(/C(O)=C2/C(=O)C(=O)N(CCOCCO)C2c2cccnc2)cc1 (stereo unspecified)	9.0*	3	-5	14
COc1cccc(-n2c(O)c(C=NCc3ccccn3)c3ccccc3c2=O)c1	2	-26	2	4
CCOC(=O)CC[C@@]1(C(=O)OCC)C[C@@H](CC(=O)NCCc2ccccc2OC)C(=O)N2CCCC=C21	nt	nt	3	nt
COc1cc2cnncc2cc1OC	1	-12	2	0
COc1ccc(C2C(C(=O)N3CCN(c4ccccc4Cl)CC3)CC(=O)N2c2ccc(OC)cc2)cc1 (stereo unspecified)	nt	nt	6	nt
COc1ccc(C(=O)c2nccc3cc(OC)c(OC)cc23)cc1OC	nt	1	nt	20*
COc1ccccc1CCC[C@H](CCS(=O)(=O)C(C)C)CC1CCCCC1	nt	nt	2	nt
Cc1nn(C)c(C)c1S(=O)(=O)N(CC(=O)Nc1ccc2c(c1)OCO2)c1ccc(C(C)C)cc1	14*	29	-5	-2
CCn1c(C)nc2cc(-c3nc4n(n3)Cc3ccccc3-4)ccc21	nt	97*	nt	2
C#Cc1ccc([C@@H]2C=C(C(=O)N3CCN(Cc4ccccc4)CC3)O[C@H](OCCCCO)C2)cc1	nt	75*	nt	-1
Cc1cc(C2=NNC(=NC3CC3)SC2)c(C)n1-c1ccccc1	-2	80*	-5	nt
COc1ccc2[nH]c3c4c(ccc3c2c1)C(=O)C=CC4=O	10*	-30	-3	nt
CCc1ccc([C@H]2[C@@H]3C(=O)C[C@@H]4C(=O)N(CC)C(=O)[C@@H]4[C@@H]3CN2S(=O)(=O)c2ccc(C)cc2)cc1	-1	-1	-3	nt
CSc1ccc(-c2nc(CSCC(=O)NCCCN3CCCC3=O)c(C)o2)cc1	-1	32	-1	1
Cn1c2ccccc2c(=O)n2c(=O)c3ccccc3cc12	nt	nt	nt	29*
Cc1ccccc1N(C)C(=O)C1CCCN1S(=O)(=O)c1cccc2cccnc12 (stereo unspecified)	nt	nt	14	nt
O=S(=O)(Nc1ccc(S(=O)(=O)Nc2ccccc2)cc1)c1ccccc1	0	-2	0	2
CC(=O)c1cccc(NC(=O)Cn2nc(-c3ccccc3Cl)ccc2=O)c1	-1	-14	-3	-4
Cc1cn(S(=O)(=O)c2ccc(Br)c3ccccc23)cn1	nt	nt	nt	31*
c1ccc(Nc2nc(N3CCCC3)nc(N3CCOCC3)n2)cc1	-1	44	-1	-1
COc1ccc(-n2c(SCC(=O)Nc3ccc(S(=O)(=O)Nc4nccs4)cc3)nnc2-c2ccco2)cc1	nt	nt	-8	nt
CCCCCCCCN1C(=O)[C@@H](CC(=O)N2CCOCC2)C[C@@]2(C(=O)OC)C1=C[C@H](COCc1ccccc1)O[C@@H]2C	nt	nt	3	nt
SMILES	PG9 Ab binder	NR2E3 ag-1	Rev-erbA mod	NR2E3 ag-2
O=S(=O)(c1ccc(F)cc1)N1CCN(c2ccc(F)cc2)CC1	0	-37	0	1
C/C=C(\C)C(=O)OC1[C@H](OC(C)=O)C2(CO)C(CC1(C)C)C1=CCC3C4(C)CCC(O[C@@H]5O[C@H](C(=O)O)[C@@H](O[C@@H]6O[C@H](CO)[C@@H](O)[C@H](O)[C@H]6O)[C@H](O)[C@H]5O[C@H]5O[C@H](CO)[C@@H](O)[C@H](O)[C@H]5O)[C@](C)(CO)C4CCC3(C)[C@]1(C)C[C@H]2O (stereo partly specified)	nt	106*	nt	nt
CC(C)c1nc(N(C)S(C)(=O)=O)nc(-c2ccc(F)cc2)c1/C=C/[C@H](O)C[C@@H](O)CC(=O)O	nt	nt	3	nt
Cc1[nH]c2ccccc2c1/C=N/NC(=O)c1cccc([N+](=O)[O-])c1	0	-1	-5	-2
C=CCOc1cccc(C2C(C(=O)c3ccco3)=C(O)C(=O)N2Cc2ccncc2)c1 (stereo unspecified)	2	-2	-1	5
CCCCN1/C(=C/c2ccc3ccccc3[n+]2CC)Sc2ccccc21	nt	80*	nt	nt
Cn1cccc1/C=N/NC(=O)Cc1ccccc1	0	-12	-1	2
COc1ccc(/C=C\C(=O)O[C@@H]2C(O)C(O[C@@H]3OC(C)[C@H](O[C@@H]4OCC(O[C@H]5O[C@H](CO)[C@@H](O)C(O)C5O)C(O)C4O)C(O)C3O)[C@H](OC(=O)[C@]34CCC(C)(C)C[C@@H]3C3=CCC5[C@@]6(C)CC(O)C(O[C@@H]7OC(CO)C(O)[C@H](O)[C@H]7O)[C@@](C)(C(=O)O)C6CC[C@@]5(C)[C@]3(CO)CC4)O[C@H]2C)cc1 (stereo partly specified)	nt	96*	nt	nt
CCc1ccc(S(=O)(=O)/N=C2/C=C(Sc3ncn[nH]3)C(=O)c3ccccc32)cc1	nt	100*	nt	6
Cc1ccc(Nc2cc(C)nn2-c2nc(C)cc(C)n2)cc1	1	94*	-5	0
CCOC(=O)[C@]12CCCC=C1N(CCCOC)C(=O)[C@@H]2CC(=O)NCc1ccc(OC)c(OC)c1	nt	nt	-2	nt
COc1ccc(CNC(=O)C(C#N)c2nc3ccccc3nc2N2CCN(C)CC2)cc1 (stereo unspecified)	-1	-2	-1	-2
CN1CCN(c2ccc(-c3csc(N4CCC(C(N)=O)CC4)n3)cc2)CC1	nt	nt	1	nt
CN[C@@H]1C(OC2[C@H](O[C@H]3[C@H](O)[C@@H](O)[C@H](N=C(N)N)[C@@H](O)[C@@H]3N=C(N)N)O[C@H](C)[C@]2(O)CO)O[C@@H](CO)C(O)C1O (stereo partly specified)	nt	nt	-2	nt
Cn1c(-c2ccccc2)cc(=O)c2ccccc21	-2	-7	3	2
CCOc1ccc(-n2c(SCc3ccc(C#N)cc3)nnc2-c2ccco2)cc1	nt	nt	0	nt
COc1cccc(NC(=O)n2ccc3ccc(-c4ccc5ccn(C(=O)Nc6cccc(OC)c6)c5c4)cc32)c1	nt	nt	5	nt
C[C@H]1CC2C([C@@H](O)C[C@@]3(C)C2CC[C@]3(O)C(=O)COC(=O)CCC(=O)O)[C@@]2(C)C=CC(=O)C=C12 (stereo partly specified)	nt	nt	-1	nt
Cc1ccc2c(c1)N(CCCC(=O)NCc1ccc(F)cc1)C(=O)CO2	nt	nt	3	nt
Cc1ccc(-c2cc(-c3n[nH]c(=S)o3)c3ccccc3n2)cc1	0	-10	-2	1
COC(=O)c1c(C)oc2ccc(N(C(=O)c3ccncc3)S(=O)(=O)c3ccccc3)cc12	-3	70*	4	-1
O=C(Nc1cccc(Cl)c1)Nc1nnc(-c2ccncc2)s1	0	89*	-22	0

Screening data from PubChem BioAssay.
